Source: ChEMBL document CHEMBL1152244, “Proteochemometrics analysis of substrate interactions with dengue virus NS3 proteases” (Bioorg Med Chem, 2008)
Non-standard residues stand in square brackets, D forms with d. Residues, ends and D or L forms follow the SMILES beside them. Tyr(3-NO2) = N[C@@H](Cc1ccc(O)c([N+](=O)[O-])c1)C(=O)O; 2Abz = Nc1ccccc1C(=O)O

What was measured:
[1] = test system: dengue virus type 1; test: Activity of dengue virus 1 recombinant NS3 protease expressed in Escherichia coli C41(DE3) by fluorogenic assay
In short: (§1)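 NS2B(H)-NS3pro from inclusion bodies, Ni-chelate and gel filtration purified under 8 M urea, refolded by dialysis. Internally quenched Abz–RRRR-XXXX–nY–NH2 peptides, 1–100 µM (12 points), enzyme 150–200 nM, 50 mM Tris–HCl pH 9.0, 20% glycerol, 37 °C. Cleavage read as fluorescence, ex 320/em 420 nm. Initial rates fitted to give Km and kcat, averaged over ≥3 independent measurements.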

[2] = test system: dengue virus type 2; test: Activity of dengue virus 2 recombinant NS3 protease expressed in Escherichia coli C41(DE3) by fluorogenic assay; in short: as §1
[3] = test system: dengue virus type 3; test: Activity of dengue virus 3 recombinant NS3 protease expressed in Escherichia coli C41(DE3) by fluorogenic assay; in short: as §1
[4] = test system: dengue virus type 4; test: Activity of dengue virus 4 recombinant NS3 protease expressed in Escherichia coli C41(DE3) by fluorogenic assay; in short: as §1

| Structure (SMILES) | Km [1] [µM] | kcat [1] [s⁻¹] | Km [2] [µM] | kcat [2] [s⁻¹] | Km [3] [µM] | kcat [3] [s⁻¹] | Km [4] [µM] | kcat [4] [s⁻¹] |
| --- | --- | --- | --- | --- | --- | --- | --- | --- |
| CSCC[C@H](NC(=O)CNC(=O)[C@H](C)NC(=O)[C@H](C)NC(=O)c1ccccc1N)C(=O)N[C@@H](Cc1ccc(O)c([N+](=O)[O-])c1)C(N)=O (H-[2Abz]AAGM[Tyr(3-NO2)]-NH2) | 17.9 | 0.0818 | 2.46 | 0.00917 | 12.1 | 0.012 | 8.22 | 0.0852 |
| CC(C)[C@H](NC(=O)[C@H](C)NC(=O)[C@H](C)NC(=O)c1ccccc1N)C(=O)N[C@@H](CC(=O)O)C(=O)N[C@@H](Cc1ccc(O)c([N+](=O)[O-])c1)C(N)=O (H-[2Abz]AAVD[Tyr(3-NO2)]-NH2) | 31.4 | 0.0352 | 18.3 | 0.0125 | 21.2 | 0.0153 | 36.9 | 0.113 |
| C[C@H](NC(=O)c1ccccc1N)C(=O)NCC(=O)N1CCC[C@H]1C(=O)N[C@@H](CC(N)=O)C(=O)N[C@@H](Cc1ccc(O)c([N+](=O)[O-])c1)C(N)=O (H-[2Abz]AGPN[Tyr(3-NO2)]-NH2) | 12.6 | 0.0257 | 4.18 | 0.00683 | 10.8 | 0.0103 | 19.2 | 0.0745 |
| CC(C)C[C@H](NC(=O)[C@@H](NC(=O)CNC(=O)[C@H](C)NC(=O)c1ccccc1N)C(C)C)C(=O)N[C@@H](Cc1ccc(O)c([N+](=O)[O-])c1)C(N)=O (H-[2Abz]AGVL[Tyr(3-NO2)]-NH2) | 23.9 | 0.06 | 2.19 | 0.00567 | 10.6 | 0.0105 | 10.8 | 0.0553 |
| C[C@H](NC(=O)c1ccccc1N)C(=O)N[C@@H](Cc1cnc[nH]1)C(=O)N[C@@H](CO)C(=O)N[C@@H](CS)C(=O)N[C@@H](Cc1ccc(O)c([N+](=O)[O-])c1)C(N)=O (H-[2Abz]AHSC[Tyr(3-NO2)]-NH2) |  |  | 5.63 | 0.00433 |  |  | 4.21 | 0.0305 |
| C[C@H](NC(=O)c1ccccc1N)C(=O)N[C@@H](CC(N)=O)C(=O)NCC(=O)N[C@@H](Cc1cnc[nH]1)C(=O)N[C@@H](Cc1ccc(O)c([N+](=O)[O-])c1)C(N)=O (H-[2Abz]ANGH[Tyr(3-NO2)]-NH2) | 22.3 | 0.031 | 7.02 | 0.0015 | 31.4 | 0.0102 | 10.8 | 0.0595 |
| C[C@H](NC(=O)c1ccccc1N)C(=O)N1CCC[C@H]1C(=O)N[C@@H](CS)C(=O)N[C@@H](CC(N)=O)C(=O)N[C@@H](Cc1ccc(O)c([N+](=O)[O-])c1)C(N)=O (H-[2Abz]APCN[Tyr(3-NO2)]-NH2) | 11.4 | 0.0397 | 5.41 | 0.004 | 3.87 | 0.0112 | 4.94 | 0.0477 |
| C[C@H](NC(=O)c1ccccc1N)C(=O)N1CCC[C@H]1C(=O)NCC(=O)N[C@@H](CC(=O)O)C(=O)N[C@@H](Cc1ccc(O)c([N+](=O)[O-])c1)C(N)=O (H-[2Abz]APGD[Tyr(3-NO2)]-NH2) |  |  | 19.6 | 0.000667 |  |  | 89 | 0.0103 |
| NC(=O)[C@H](Cc1ccc(O)c([N+](=O)[O-])c1)NC(=O)[C@H](Cc1cnc[nH]1)NC(=O)[C@H](CS)NC(=O)CNC(=O)[C@H](CC(=O)O)NC(=O)c1ccccc1N (H-[2Abz]DGCH[Tyr(3-NO2)]-NH2) | 22.9 | 0.0128 | 7.02 | 0.0015 | 20.8 | 0.00283 | 9.05 | 0.00783 |
| C[C@@H](O)[C@H](NC(=O)[C@H](CO)NC(=O)[C@H](CC(=O)O)NC(=O)c1ccccc1N)C(=O)N[C@@H](CS)C(=O)N[C@@H](Cc1ccc(O)c([N+](=O)[O-])c1)C(N)=O (H-[2Abz]DSTC[Tyr(3-NO2)]-NH2) | 15.2 | 0.00767 | 12.8 | 0.00117 | 11.1 | 0.00333 | 23.1 | 0.014 |
| C[C@H](NC(=O)CNC(=O)c1ccccc1N)C(=O)N[C@H](C(=O)N[C@@H](Cc1cnc[nH]1)C(=O)N[C@@H](Cc1ccc(O)c([N+](=O)[O-])c1)C(N)=O)[C@@H](C)O (H-[2Abz]GATH[Tyr(3-NO2)]-NH2) | 17.4 | 0.0825 | 4.66 | 0.0157 | 18.9 | 0.0237 | 7.79 | 0.0782 |
| NC(=O)[C@H](Cc1ccc(O)c([N+](=O)[O-])c1)NC(=O)[C@H](CS)NC(=O)[C@@H]1CCCN1C(=O)[C@H](CC(=O)O)NC(=O)CNC(=O)c1ccccc1N (H-[2Abz]GDPC[Tyr(3-NO2)]-NH2) | 31.9 | 0.0202 | 13.2 | 0.003 | 41.5 | 0.007 | 11.5 | 0.021 |
| C[C@@H](O)[C@H](NC(=O)CNC(=O)CNC(=O)c1ccccc1N)C(=O)N[C@@H](CC(=O)O)C(=O)N[C@@H](Cc1ccc(O)c([N+](=O)[O-])c1)C(N)=O (H-[2Abz]GGTD[Tyr(3-NO2)]-NH2) | 49.7 | 0.0715 | 12.9 | 0.00717 | 18.6 | 0.0247 | 12.2 | 0.0585 |
| NC(=O)[C@H](Cc1ccc(O)c([N+](=O)[O-])c1)NC(=O)[C@@H]1CCCN1C(=O)[C@@H]1CCCN1C(=O)CNC(=O)c1ccccc1N (H-[2Abz]GPP[Tyr(3-NO2)]-NH2) | 16.9 | 0.02 | 5.15 | 0.00283 | 18.7 | 0.00733 | 8.15 | 0.022 |
| C[C@@H](O)[C@H](NC(=O)CNC(=O)c1ccccc1N)C(=O)NCC(=O)N[C@@H](CC(N)=O)C(=O)N[C@@H](Cc1ccc(O)c([N+](=O)[O-])c1)C(N)=O (H-[2Abz]GTGN[Tyr(3-NO2)]-NH2) | 22.1 | 0.0462 | 3.05 | 0.00483 | 20.9 | 0.0128 | 10.7 | 0.0855 |
| CC(C)[C@H](NC(=O)[C@@H](NC(=O)CNC(=O)c1ccccc1N)[C@@H](C)O)C(=O)N[C@@H](CC(N)=O)C(=O)N[C@@H](Cc1ccc(O)c([N+](=O)[O-])c1)C(N)=O (H-[2Abz]GTVN[Tyr(3-NO2)]-NH2) | 10.5 | 0.0193 | 6.5 | 0.0055 | 12.6 | 0.00967 | 11.8 | 0.0735 |
| NC(=O)C[C@H](NC(=O)CNC(=O)[C@H](Cc1cnc[nH]1)NC(=O)[C@H](Cc1cnc[nH]1)NC(=O)c1ccccc1N)C(=O)N[C@@H](Cc1ccc(O)c([N+](=O)[O-])c1)C(N)=O (H-[2Abz]HHGN[Tyr(3-NO2)]-NH2) | 9.1 | 0.004 | 4.34 | 0.00133 | 10.1 | 0.00183 | 7.06 | 0.0192 |
| CC(C)C[C@H](NC(=O)[C@H](Cc1cnc[nH]1)NC(=O)c1ccccc1N)C(=O)N[C@H](C(=O)N[C@@H](Cc1cnc[nH]1)C(=O)N[C@@H](Cc1ccc(O)c([N+](=O)[O-])c1)C(N)=O)C(C)C (H-[2Abz]HLVH[Tyr(3-NO2)]-NH2) | 8.83 | 0.00617 | 14.1 | 0.00233 |  |  | 16.3 | 0.018 |
| NC(=O)C[C@H](NC(=O)[C@H](Cc1cnc[nH]1)NC(=O)c1ccccc1N)C(=O)N[C@@H](CS)C(=O)N[C@@H](CS)C(=O)N[C@@H](Cc1ccc(O)c([N+](=O)[O-])c1)C(N)=O (H-[2Abz]HNCC[Tyr(3-NO2)]-NH2) |  |  | 8.81 | 0.00233 | 10 | 0.00283 | 3.28 | 0.0157 |
| NC(=O)[C@H](Cc1ccc(O)c([N+](=O)[O-])c1)NC(=O)[C@H](CC(=O)O)NC(=O)[C@H](CO)NC(=O)[C@H](Cc1c[nH]c2ccccc12)NC(=O)[C@H](Cc1cnc[nH]1)NC(=O)c1ccccc1N (H-[2Abz]HWSD[Tyr(3-NO2)]-NH2) | 17.2 | 0.0025 | 14.9 | 0.00117 |  |  | 9.76 | 0.0108 |
| CC(C)[C@H](NC(=O)[C@H](CC(=O)O)NC(=O)[C@H](CC(N)=O)NC(=O)c1ccccc1N)C(=O)N[C@@H](CC(=O)O)C(=O)N[C@@H](Cc1ccc(O)c([N+](=O)[O-])c1)C(N)=O (H-[2Abz]NDVD[Tyr(3-NO2)]-NH2) | 106 | 0.006 | 43.2 | 0.00167 |  |  | 85.9 | 0.0253 |
| C[C@H](NC(=O)CNC(=O)[C@H](C)NC(=O)[C@H](CO)NC(=O)c1ccccc1N)C(=O)N[C@@H](Cc1ccc(O)c([N+](=O)[O-])c1)C(N)=O (H-[2Abz]SAGA[Tyr(3-NO2)]-NH2) | 23.3 | 0.227 | 3.06 | 0.027 |  |  | 10.5 | 0.222 |
| CC(C)[C@H](NC(=O)CNC(=O)[C@H](CO)NC(=O)c1ccccc1N)C(=O)N[C@@H](CS)C(=O)N[C@@H](Cc1ccc(O)c([N+](=O)[O-])c1)C(N)=O (H-[2Abz]SGVC[Tyr(3-NO2)]-NH2) |  |  | 4.26 | 0.0163 | 19.7 | 0.0292 | 7.06 | 0.0757 |
| NC(=O)[C@H](Cc1ccc(O)c([N+](=O)[O-])c1)NC(=O)[C@H](CS)NC(=O)CNC(=O)[C@H](Cc1c[nH]c2ccccc12)NC(=O)[C@H](CO)NC(=O)c1ccccc1N (H-[2Abz]SWGC[Tyr(3-NO2)]-NH2) |  |  | 2.87 | 0.0065 |  |  | 4.79 | 0.0398 |
